Data published in ChEMBL document CHEMBL1136149, “Design, synthesis and antimalarial activity of novel, quinoline-based, zinc metallo-aminopeptidase inhibitors” (Bioorg Med Chem Lett, 2003).

Assays:
Plasmodium falciparum [1] = test: Inhibitory activity against Plasmodium falciparum FcB1
Aminopeptidase N = target: T1, Aminopeptidase N (Plasmodium falciparum FcB1/Columbia, UniProt O96935); test: Inhibitory activity for Plasmodium falciparum Zinc aminopeptidase
T1 sequence (O96935 whole entry): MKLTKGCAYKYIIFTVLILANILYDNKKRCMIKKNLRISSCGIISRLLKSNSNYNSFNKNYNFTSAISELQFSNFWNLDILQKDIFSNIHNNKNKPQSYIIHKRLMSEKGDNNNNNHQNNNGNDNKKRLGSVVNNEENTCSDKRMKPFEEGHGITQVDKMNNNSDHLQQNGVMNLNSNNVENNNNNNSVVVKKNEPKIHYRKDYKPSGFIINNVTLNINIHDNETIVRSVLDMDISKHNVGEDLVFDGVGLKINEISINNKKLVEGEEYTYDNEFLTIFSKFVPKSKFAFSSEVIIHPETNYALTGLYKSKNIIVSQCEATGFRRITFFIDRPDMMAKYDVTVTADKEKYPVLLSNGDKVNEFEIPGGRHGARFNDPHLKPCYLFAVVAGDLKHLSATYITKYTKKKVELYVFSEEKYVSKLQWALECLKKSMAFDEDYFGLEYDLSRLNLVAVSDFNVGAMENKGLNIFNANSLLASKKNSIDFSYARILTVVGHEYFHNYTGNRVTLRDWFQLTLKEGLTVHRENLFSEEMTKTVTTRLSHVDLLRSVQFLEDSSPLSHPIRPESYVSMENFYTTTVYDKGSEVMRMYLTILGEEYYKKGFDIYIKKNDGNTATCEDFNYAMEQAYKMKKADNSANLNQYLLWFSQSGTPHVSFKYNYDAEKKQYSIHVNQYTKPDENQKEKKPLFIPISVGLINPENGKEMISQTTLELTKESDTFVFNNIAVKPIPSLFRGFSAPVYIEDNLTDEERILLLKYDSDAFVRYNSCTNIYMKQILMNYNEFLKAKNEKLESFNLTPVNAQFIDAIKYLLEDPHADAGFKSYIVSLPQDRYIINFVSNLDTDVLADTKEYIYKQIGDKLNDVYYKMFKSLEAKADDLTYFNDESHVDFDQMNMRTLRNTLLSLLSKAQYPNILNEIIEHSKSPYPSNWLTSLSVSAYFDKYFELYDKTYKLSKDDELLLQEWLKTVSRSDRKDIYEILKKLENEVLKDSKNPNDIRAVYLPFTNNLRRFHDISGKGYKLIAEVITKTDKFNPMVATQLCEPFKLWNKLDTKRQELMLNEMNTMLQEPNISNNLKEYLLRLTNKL

Plasmodium falciparum [2] = test: Inhibitory activity against Plasmodium falciparum Zinc-aminopeptidase PfA-M1 at 10 uM; format: functional
Summary of the method: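 Native purified PfA-M1, diluted 10-fold in 25 mM Tris-HCl pH 7.4. Enzyme pre-incubated 10 min at rt with inhibitor (10 µM final, DMSO present), then Leu-pNA substrate added. Kinetics followed at 405 nm. Initial velocities normalized to the no-inhibitor control (Vmax). Single-point percent inhibition (Z' 0.82). Bestatin as reference.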

| Compound | IC50 (Plasmodium falciparum [1]) | IC50 (Aminopeptidase N) | inhibition at 10 µM (Plasmodium falciparum [2]) |
| --- | --- | --- | --- |
| CC(C)CN(CCCN1CCN(CCCNc2ccnc3cc(Cl)ccc23)CC1)C(=O)CC(=O)NO | 317 nM | 854 nM | – |
| O=C(O)CCC(=O)N(CCCN1CCN(CCCNc2ccnc3cc(Cl)ccc23)CC1)CC1CC1 | 1380 nM | > 10000 nM | 22% |
| CC(C)CC(C(=O)NO)C(=O)N(CCCN1CCN(CCCNc2ccnc3cc(Cl)ccc23)CC1)CC(C)C (centres undefined) | 151 nM | – | – |
| NCCC(=O)N(CCCN1CCN(CCCNc2ccnc3cc(Cl)ccc23)CC1)CC1CC1 | 398 nM | 21000 nM | – |
| CC(C)C[C@H](NC(=O)[C@@H](O)[C@H](N)Cc1ccccc1)C(=O)O [UBENIMEX] | 29000 nM | – | – |
